Series [1] is described as follows: Inhibition of wild-type Acinetobacter baumannii DNA topoisomerase-4 mediated supercoiled pBR322 DNA relaxation by ethidium bromide based agarose gel electrophoresis.
The nature of series [2]: Inhibition of wild-type Escherichia coli DNA topoisomerase-4 mediated supercoiled pBR322 DNA relaxation by ethidium bromide based agarose gel electrophoresis.
In series [3] the test system is Staphylococcus aureus. Kind of series: Antibacterial activity against Staphylococcus aureus ATCC 29213 by CLSI broth microdilution method. Type of series: functional. (In general: Dilution methods test growth across graded concentrations, often in twofold steps.)
The subject of a further series is Escherichia coli. Kind of series: Antibacterial activity against wild-type Escherichia coli ATCC 25922 by CLSI broth microdilution method. The format is functional.
For another series, the system named is Acinetobacter baumannii. Kind of series: Antibacterial activity against fluoroquinolone-resistant Acinetobacter baumannii T6474 by CLSI broth microdilution method. The format is functional.
The next series has as its system Pseudomonas aeruginosa. Put plainly: Antibacterial activity against Pseudomonas aeruginosa ATCC 27853 by CLSI broth microdilution method. Type of series: functional.
Series [4] is described as follows: Inhibition of wild-type Escherichia coli DNA gyrase supercoiling activity using relaxed pBR322 DNA as substrate by ethidium bromide based agarose gel electrophoresis.
Series [5] can be described thus: Inhibition of wild-type Acinetobacter baumannii DNA gyrase supercoiling activity using relaxed pBR322 DNA as substrate by ethidium bromide based agarose gel electrophoresis.
Series [6] is described as follows: Inhibition of wild-type Pseudomonas aeruginosa DNA gyrase supercoiling activity using relaxed pBR322 DNA as substrate by ethidium bromide based agarose gel electrophoresis.
Series [7] can be described thus: Inhibition of wild-type Pseudomonas aeruginosa DNA topoisomerase-4 mediated supercoiled pBR322 DNA relaxation by ethidium bromide based agarose gel electrophoresis.
The test system of series [8] is Mus musculus. Put plainly: Dose normalized AUC in NMRI mouse at 10 mg/kg, iv by LC-MS/MS analysis. Type of series: ADME, organism-based. The conditions noted are these: in vivo.
Series [9] is described as follows: Fraction unbound in NMRI mouse at 10 mg/kg, iv by rapid equilibrium dialysis. Type of series: ADME, organism-based. The conditions noted are these: plasma. In outline: (§1)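 Mice dosed iv at 10 mg/kg or sc at 120 mg/kg. AUC normalized to dose (μg·h/(mL·dose)). Unbound AUC derived using fraction unbound. Clearance, Vdss and terminal half-life also derived.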
For series [10], the system named is Mus musculus. Kind of series: Dose normalized unbound AUC in NMRI mouse at 10 mg/kg, iv by LC-MS/MS analysis. As to conditions: in vivo. Type of series: ADME, organism-based. In outline:
as §1

Series [11] can be described thus: Volume of distribution at steady state in NMRI mouse at 10 mg/kg, iv by LC-MS/MS analysis. The conditions noted are these: in vivo, read-out: Vdss. Type of series: ADME, organism-based. In outline: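 Mice received a single dose of 10 mg/kg intravenously, or 120 mg/kg subcutaneously for one compound. Clearance, Vdss, half-life, unbound fraction and dose-normalized AUC were derived from plasma exposure.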

Series [12] in a line: Terminal half-life in NMRI mouse at 10 mg/kg, iv by LC-MS/MS analysis. As to conditions: in vivo, read-out: beta t1/2 (converted). Type of series: ADME, organism-based. The method, boiled down:
as §1

In series [13] the test system is Staphylococcus aureus. Put plainly: Antibacterial activity against methicillin-sensitive Staphylococcus aureus A-1178 by CLSI broth microdilution method. Type of series: functional.
Series [14] concerns Staphylococcus aureus. Kind of series: Antibacterial activity against methicillin-sensitive Staphylococcus aureus A-1178 infected in cyclophosphamide-induced neutropenic NMRI mouse model assessed as log reduction in colony forming units in thighs at 40 mg/kg, sc treated 2 hrs post infection measured 22 hrs post dose. The format is functional. In outline:
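Neutropenic mouse thigh model infected with a methicillin-sensitive S. aureus strain, subcutaneous dosing. Thigh CFU measured 24 h post-infection (22 h post-treatment). Net log reduction given against CFU at treatment start.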

The test system of series [15] is Staphylococcus aureus. Kind of series: Antibacterial activity against methicillin/quinolone-resistant Staphylococcus aureus A-1171 by CLSI broth microdilution method. The format is functional.
For series [16], the system named is Staphylococcus aureus. Kind of series: Antibacterial activity against methicillin/quinolone-resistant Staphylococcus aureus A-1171 infected in cyclophosphamide-induced neutropenic NMRI mouse model assessed as log reduction in colony forming units in thighs at 40 mg/kg, sc treated 2 hrs post infection measured 22 hrs post dose. Type of series: functional. In outline:
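Neutropenic murine thigh infection with MRSA. A single subcutaneous dose of 40 mg/kg was given. Thigh CFU were counted 24 h postinfection (22 h post-treatment). The net change in bacterial load is given in log units relative to CFU at the start of treatment.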

The test system of series [17] is Klebsiella pneumoniae. Kind of series: Antibacterial activity against Klebsiella pneumoniae ATCC 43816 by CLSI broth microdilution method. Type of series: functional.
In series [18] the test system is Klebsiella pneumoniae. Kind of series: Antibacterial activity against Klebsiella pneumoniae ATCC 43816 infected in cyclophosphamide-induced neutropenic NMRI mouse model assessed as reduction in colony forming units in thighs at 30 mg/kg, sc treated 2 hrs post infection measured 5.5 hrs post dose. The format is functional, organism-based. In outline:
(§2)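 Neutropenic murine thigh infection with a K. pneumoniae strain, single subcutaneous dose. Thigh CFU read 7.5 h post-infection (5.5 h after treatment, covering the dosing interval). Net log change computed against CFU at start of treatment.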

For series [19], the system named is Klebsiella pneumoniae. Put plainly: Antibacterial activity against Klebsiella pneumoniae ATCC 43816 infected in cyclophosphamide-induced neutropenic NMRI mouse model assessed as log reduction in colony forming units in thighs at 90 mg/kg, sc treated 2 hrs post infection measured 5.5 hrs post dose. Type of series: functional. The method, boiled down:
as §2

Active and inactive are the calls of the source. No cut-off for these calls is given here.

A word on the IC50: it is the point on the concentration scale where inhibition reaches its midpoint. Usually MIC stands for the lowest concentration that inhibits growth of the organism. High values mean a less susceptible organism, low ones a more susceptible organism. As a reminder, the fraction unbound is free concentration divided by total concentration. The low end stands for little free substance, the high end for much free substance. As for `COc1ccc2ncc(F)c(CC(N)[C@@H]3CC[C@@H](NCc4ccc5c(n4)NC(=O)CO5)CO3)c2n1` (mixture of isomers), the IC50 in series [1] was determined as 30 nM; in [2] it was 30 nM; in series [4], 125 nM; in [5] it was 125 nM; in series [6], 30 nM; in series [7], 30 nM. The MIC against Staphylococcus aureus [3] stood at 0.03 µg/mL; with Escherichia coli, 0.25 µg/mL; in the series with Acinetobacter baumannii, 0.25 µg/mL; with Pseudomonas aeruginosa it was 4 µg/mL; in the series with Staphylococcus aureus [13], 0.06 µg/mL; in the series on Staphylococcus aureus [15], 0.03 µg/mL. In the series with Klebsiella pneumoniae [17], this compound showed an MIC of 0.125 µg/mL. Besides, in the series on Mus musculus [8], the AUC/dose was determined as 260 ng·h/mL. The compound further yielded a fraction unbound in [9] of 0.154. In the series with Mus musculus [10], the fAUC/dose is 40 µg·h/mL. In addition, the Vd in series [11] was 6 L/kg. In series [12], the half-life was 1.2 h. The values for the Activity in the series with Staphylococcus aureus [14], with Staphylococcus aureus [16] and in the series on Klebsiella pneumoniae [19] were 2 log10CFU, 1 log10CFU and 1 log10CFU, respectively. For the same compound, the outcome in the series on Klebsiella pneumoniae [18] was inactive.
